A selection: hits, their analogues and other compounds. The true share with any hit is near 3.9%.
FXN GAA850 act = FXN promoter activators, primary screen, cell-based, luciferase luminescence, HEK293 lucGAA850 | activation, % at 6 µM | HEK293 lucGAA850 FXN promoter luciferase reporter, 24 h; percent of 10 µM SAHA response | 360,000 tested, 0.56% active;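 active = activation above the average of all compounds screened plus 3 SD, cutoff fixed separately per campaign, cut at about 7.5% in these data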
ABCB6 inh 2 = ABCB6 transporter inhibitors, primary screen, K562-ABCB6 cells, flow cytometry, MLPCN library | K562-ABCB6 porphyrin accumulation, 1 h; hits give low values | AID 602162, 2011 | 360,000 tested, 0.19% active | fluorescence ratio to DMSO, % at 10 µM | ATP-binding cassette sub-family B member 6 (Homo sapiens), Q9NP58;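 active = fluorescence ratio to DMSO below 75%, the collection mean minus 3 SD; inconclusive = too few cells collected in the well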;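 also: signal is porphyrin accumulated inside mitochondria; lower ratio means ABCB6 inhibition with less porphyrin fluorescence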
AHR activator = AHR activators, primary screen, cell-based, luminescence, luciferase reporter, human; AHR-responsive luciferase reporter cells; activation, % at 5 µM; 320,000 tested, 2.5% active; in the data active = activation above about 47%
SR-BI DiI inh = inhibitors of SR-BI mediated HDL lipid uptake, primary screen, ldlA[mSR-BI] cells, fluorescence, single point. ldlA[mSR-BI] CHO cells, DiI-HDL uptake fluorescence, 3 h. AID 488896, 2010. 320,000 tested, 0.96% active. Scavenger receptor class B member 1 (Mus musculus), Q61009. inhibition, % at 12.5 µM;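 active = mean replicate inhibition of at least 70% and a set share of replicates each scoring 70 or more; inconclusive = meets just one of the two criteria; inactive = fails both criteria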
HIF activator = HIF pathway transcriptional activators, primary screen, cell-based, U2OS HRE-luciferase, luminescence; U2OS HRE-luciferase reporter; normalized: DMSO 0%, desferrioxamine 100%; activation, % at 7.5 µM (by protocol); 300,000 tested, 0.32% active; AID 1910, 2009;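 active = mean activation of at least 10% of the iron chelator positive control signal, with at least half of replicates also reaching 10%; inconclusive = mean and replicate majority disagree about reaching 10%; inactive = mean and most replicates under 10%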
SR-BI DiI-HDL act = activators of SR-BI mediated DiI-HDL uptake, primary screen, ldlA[mSR-BI] CHO cells, DiI fluorescence; 3 h; 100 = double the neutral-control signal; activation, % at 12.5 µM; 320,000 tested, 0.096% active; AID 504775, 2011;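 active = mean replicate activation of at least 60% and every replicate at or above 60%; inconclusive = mean or all-replicate condition met, but not both; inactive = mean below 60% and not all replicates reaching 60%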
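Test system: SR-BI-overexpressing, LDLR-lacking CHO cells; Also added: labelled HDL, 10 µg/mL; Measured by: bottom-read cell fluorescence after medium removal, ex 550/em 595 nm; Timing: 3 h uptake period with compound, 37 °C; Buffer or medium: F12, 0.5% BSA, 25 mM HEPES; Doses: single compound concentration, delivered by pin transfer.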
Each line names hits and unclear results; the compound was inactive in the other large screens.

CC1=NN(C(=O)c2ccccc2)C(O)(c2ccc(Br)cc2)C1 (centres undefined)	SR-BI DiI inh 94.3
C=CCSc1nncn1/N=C/c1ccc(OC)cc1	AHR activator 57.5
CCN(C(=O)COC(=O)/C(=C/c1ccccc1)NC(C)=O)c1c(N)n(Cc2ccccc2)c(=O)[nH]c1=O	none (no result: AHR activator, HIF activator)
COc1ccc(CNC(=O)c2ccc(CNc3c(NC4CCCCC4)c(=O)c3=O)cc2)cc1	none
O=C(Nc1cccc(-n2cnnn2)c1)c1ccc(C(F)(F)F)cc1	AHR activator 69 (no result: HIF activator)
COc1ccc(-c2cc3nc(C)cc(C)n3n2)cc1	none
COc1ccc(C(=O)Nc2ccc3cn[nH]c3c2)c(OC)c1	AHR activator 56.1
COc1ccc(O)c(CNn2c(-c3ccc(Br)cc3)nc3ccccc3c2=O)c1	AHR activator 62
O=C(NNC(=O)c1cc2ccccc2cc1O)NC1CCCCC1	SR-BI DiI inh 115 (no result: AHR activator)
CCc1cccc(NC(=O)COc2ccccc2)c1	none
COC(=O)c1sc2nc3c(cc2c1N)COC(C)(C)C3	SR-BI DiI-HDL act 170.5
O=C(CNC(=O)c1ccc(Br)cc1)c1ccc(Br)cc1	none
Cc1cc(C(=O)OCC(=O)NCc2ccccc2Cl)c(C)o1	none
CN(Cc1cccs1)C(=O)COC(=O)CNC(N)=O	none
Cc1ccccc1-c1nsc(SCC(=O)Nc2ccc3c(c2)OCO3)n1	none
COc1ccc(NC(=O)/C=C/c2cc(Br)ccc2OC)cc1	SR-BI DiI inh 74
COc1ccc(Cl)cc1NC(=O)COc1ccc(S(=O)(=O)N2CCOCC2)cc1C	none
O=C(CSCC(=O)c1ccccc1)Nc1ccccc1Cl	none
COc1ccc(C(=O)Nc2nc(CC(=O)NCCc3cccc(OC)c3)cs2)cc1	SR-BI DiI inh 73.3
CCCNc1nc(C)nc2c1cnn2CCc1ccccc1	AHR activator 67.8
COc1ccc(-c2cc(-c3cccs3)nc3sc(C#N)c(N)c23)cc1	SR-BI DiI inh inconclusive
Cc1cc(C)cc(NC(=S)NCc2ccc3[nH]c4c(c3c2)CCCC4)c1	none
COc1cc2c(cc1NC(=O)Nc1cccc(C)c1)oc1ccccc12	SR-BI DiI inh 87
Cc1nc(-c2cc(C#N)c(Sc3cccc(C(F)(F)F)c3)nc2C)cs1	none
O=C(Nc1ccc(F)cc1F)c1cccc(S(=O)(=O)N2CCCCC2)c1	none (no result: HIF activator)
N#CCSc1ncccc1-c1nc2ccccc2[nH]1	AHR activator 73.1
CCOc1cccc(C(=O)Nc2ccc(N3CCCC3)cc2)c1	SR-BI DiI inh 74.7
CN1CCC2(CC1)N=C(c1ccc(F)cc1)C(=S)N2C(=O)c1ccc(C(C)(C)C)cc1	HIF activator 191.2
CCN1CCCC1CNCc1cccc(OC)c1OCc1ccccc1F (centres undefined)	none
Cc1cc(N)c(-n2cc3c(=O)n(C)c(=O)n(C)c3c2)cc1C	AHR activator 56
Nc1ccccc1SC(CC(=O)c1ccccc1)c1ccc([N+](=O)[O-])cc1 (centres undefined)	FXN GAA850 act 8.0 (no result: AHR activator, SR-BI DiI inh, HIF activator, SR-BI DiI-HDL act)
O=C(Nc1cccc(-n2cnnn2)c1)c1ccncc1	none (no result: SR-BI DiI-HDL act)
Nc1ncc(-c2ccc(F)cc2)nc1N1CCN(CCO)CC1	none (no result: AHR activator, SR-BI DiI inh, HIF activator, SR-BI DiI-HDL act)
CC(C)N(CCC#N)C(=O)Nc1ccc2c(c1)CCO2	none
CCc1cc2c(Sc3nc4ccccc4s3)ncnc2s1	none
CC(C)C1CC(C(F)(F)F)n2nc(C(=O)O)cc2N1 (centres undefined)	none
Cc1oc2cc3oc(=O)c(CC(=O)NCCCC(=O)O)c(C)c3cc2c1C	none
c1ccc2[nH]c(NC3=NCCC3)nc2c1	none
COc1ccc(NC(=O)N2CCC(c3nc(-c4cccs4)no3)CC2)cc1	AHR activator 60.3
O=C1C2CCCN2C(c2ccccc2F)N1c1ccc(Cl)cc1 (centres undefined)	AHR activator 52
COc1ccc(C(=O)Nc2nc(CC(=O)NCCc3ccccc3)cs2)cc1	AHR activator 48.0
Cc1cccc(OCC(=O)Nc2ccc(S(=O)(=O)N3CCN(C)CC3)cc2)c1	none
O=C(O)C(=O)/C(=C\c1ccccc1)c1ccc2ccccc2n1	AHR activator 47.6
COc1ccc(/C(C)=N/Nc2ncc(Cl)cc2Cl)c(O)c1	SR-BI DiI inh 106
O=C(Nc1ccc(F)c(Cl)c1)C1CCCN(c2cnccn2)C1 (centres undefined)	AHR activator 72.9
Cc1ccc(N/C=C/C(=O)c2cccs2)cc1C	none
CCN1C[C@@H]2[C@@H]3C(=O)N(Cc4ccccc4)C(=O)[C@@H]3[C@](CC)(C(=O)OC)N2C1=NC	none (no result: AHR activator, HIF activator)
CCC1(CC)NC(=O)N(CC(=O)OC(C)C(=O)Nc2cc([N+](=O)[O-])ccc2OC)C1=O (centres undefined)	SR-BI DiI inh 74
CCc1noc(C)c1C(=O)Nc1cc(C(F)(F)F)ccc1-n1cncn1	none
O=C1c2ccccc2C(=O)N1CCc1ccccc1	AHR activator 60
O=C(Nc1nnc(C2CC2)s1)c1n[nH]c(=O)c2ccccc12	AHR activator 65
COc1ccccc1NC(=S)N(Cc1ccco1)Cc1cc2cc(C)ccc2[nH]c1=O	AHR activator 71.1
CC(=O)/C(N=Nc1ccc(C(=O)O)cc1[N+](=O)[O-])=C(\C)O	none
CC1=CCC2C(=O)N(c3cccc(C(=O)Nc4ccc(Cl)cc4)c3)C(=O)C2C1 (centres undefined)	AHR activator 69
Cc1nc(NC(C)C)c2cnn(CCc3ccccc3)c2n1	AHR activator 58.9 (no result: SR-BI DiI inh, SR-BI DiI-HDL act)
CCCOC(=O)c1ccc(Cl)c(NC(=O)c2ccc(-c3ccccc3)cc2)c1	none
Cc1nnn(C23CC4CC(CC(CC(=O)Nc5ccc(C)c(C)c5)(C4)C2)C3)n1	none
CCN(CC)S(=O)(=O)c1csc(C(=O)Nc2ccccn2)c1	none
COc1cccc(CNc2ccc(S(N)(=O)=O)cc2)c1OCc1ccccc1F	AHR activator 48
Cc1nn(-c2ccccc2)c(C)c1/C=N/NC(=O)CSc1nc2ccccc2c(=O)n1-c1ccc(Br)cc1	SR-BI DiI inh 73.8
COc1ccc(C(=O)Nc2ccc(N3CCCC3)cc2)cc1	none
C=CCN(CC=C)c1cnn(-c2nc3ccccc3[nH]2)c(=O)c1Cl	none
